The text below walks through data of ChEMBL document CHEMBL1124084, “Studies on scavengers of active oxygen species. 1. Synthesis and biological activity of 2-O-alkylascorbic acids” (J Med Chem, 1988).

The species entered for assay [1] is Rattus norvegicus. Put plainly: Inhibition of lipid peroxidation was determined with rat brain tissue homogenates. Format: functional. In short, it runs like this: (§1)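 Brains excised from male SD rats (12 weeks), exsanguinated under pentobarbital anesthesia; 5% homogenate in phosphate buffer pH 7.4 incubated with test drug 1 h at 37 °C; lipid peroxide quantified by thiobarbituric acid method.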

Assay [2] is filed under the species Rattus norvegicus. As to the kind of experiment: Antilipid peroxidation was determined. It is filed as functional. In short, it runs like this: (§2)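 Rat brain lipid peroxidation: brains from male SD rats (12 weeks old), exsanguinated under pentobarbital anaesthesia, homogenized to 5% in phosphate buffer pH 7.4. Homogenate incubated with test drug at 37 °C for 1 h. Lipid peroxide quantified by the thiobarbituric acid method.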

Assay [3] can be described thus: Reducing activity determined by the use of stable radical alpha,alpha-di-phenyl-beta-picrylhydrazyl (DPPH). Also on record: concentration or dose not given beside the values.
Assay [4] is filed under the species Rattus norvegicus. Put plainly: Antilipid peroxidation was measured at 10e-5 M concentration. Format: functional. In short, it runs like this: as §2
In assay [5] the test system is Rattus norvegicus. Put plainly: Effect of AOS scavenger on ventricular fibrillation (VF), arrhythmias induced by ischemia-reperfusion in anesthetized rat, incidence at 3 mg/kg; 6/6. It is filed as functional, Cardiac ventricle.
Assay [6] has as its system Rattus norvegicus. As to the kind of experiment: Effect of AOS scavenger on arrhythmias induced by ischemia-reperfusion in anesthetized rat measured as ventricular tachycardia (VT), incidence at 3 mg/kg; 6/6. Format: functional, Cardiac ventricle.
The species entered for assay [7] is Rattus norvegicus. Put plainly: Reducing activity determined by the use of stable radical alpha,alpha-di-phenyl-beta-picrylhydrazyl (DPPH). Format: functional, organism-based. The method, boiled down:
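Compound mixed with equimolar α,α-diphenyl-β-picrylhydrazyl; absorbance at 517 nm read after 20 min; reducing activity taken as absorbance difference from control.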

Assay [8] relates to Rattus norvegicus. Put plainly: Effect of AOS scavenger on arrhythmias induced by ischemia-reperfusion in anesthetized rat measured as ventricular tachycardia (VT), duration at 3 mg/kg. It is filed as functional, Cardiac ventricle.
Assay [9] relates to Rattus norvegicus. As to the kind of experiment: Effect of AOS scavenger on arrhythmias induced by ischemia-reperfusion in anesthetized rat measured as ventricular tachycardia (VT), frequency, times at 3 mg/kg. Format: functional, Cardiac ventricle.
The subject of assay [10] is Rattus norvegicus. Put plainly: Effect of AOS scavenger on premeture ventricular complexes PVCs, arrhythmias induced by ischemia-reperfusion in anesthetized rat, duration at 3 mg/kg. It is filed as functional, Cardiac ventricle.
Assay [11] relates to Rattus norvegicus. As to the kind of experiment: Effect of AOS scavenger on ventricular fibrillation (VF), arrhythmias induced by ischemia-reperfusion in anesthetized rat, incidence at 3 mg/kg. Format: functional, Cardiac ventricle.
For assay [12], the system named is Rattus norvegicus. Put plainly: Effect of AOS scavenger on premeture ventricular complexes PVCs, arrhythmias induced by ischemia-reperfusion in anesthetized rat, duration at 20 mg/kg; PVSc/min. It is filed as functional, Cardiac ventricle. In short, it runs like this: (§3)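 Male SD rats (9–13 weeks, 250–370 g) under pentobarbital anesthesia with artificial respiration underwent thoracotomy and LAD coronary occlusion followed by reperfusion. Dosing was oral, 20 mg/kg at 24 h and again 20 mg/kg at 5 min before occlusion. VF and VT incidence, frequency and duration, and mean PVCs/min were recorded at 10 min postreperfusion.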

The subject of assay [13] is Rattus norvegicus. Put plainly: Effect of AOS scavenger on ventricular fibrillation (VF),arrhythmias induced by ischemia-reperfusion in anesthetized rat, duration at 20 mg/kg. Format: functional, Cardiac ventricle. In short, it runs like this:
as §3

Assay [14] relates to Rattus norvegicus. As to the kind of experiment: Effect of AOS scavenger on ventricular tachycardia (VT),arrhythmias induced by ischemia-reperfusion in anesthetized rat, incidence at 20 mg/kg; 8/8. It is filed as functional, Cardiac ventricle. The method, boiled down: as §3
Assay [15] concerns Rattus norvegicus. Put plainly: Effect of AOS scavenger on ventricular tachycardia (VT), arrhythmias induced by ischemia-reperfusion in anesthetized rat, frequency, times at 20 mg/kg. It is filed as functional, Cardiac ventricle. The method, boiled down: as §3
Assay [16] has as its system Rattus norvegicus. As to the kind of experiment: Effect of AOS scavenger on ventricular fibrillation (VF),arrhythmias induced by ischemia-reperfusion in anesthetized rat, incidence at 20 mg/kg; 4/8. Format: functional, Cardiac ventricle. In short, it runs like this:
as §3

The test system of assay [17] is Rattus norvegicus. As to the kind of experiment: Effect of AOS scavenger on ventricular tachycardia (VT),arrhythmias induced by ischemia-reperfusion in anesthetized rat, duration at 20 mg/kg. Format: functional, Cardiac ventricle. The method, boiled down: as §3
In assay [18] the test system is Rattus norvegicus. As to the kind of experiment: Effect of AOS scavenger on ventricular fibrillation (VF), arrhythmias induced by ischemia-reperfusion in anesthetized rat, frequency, times at 20 mg/kg. It is filed as functional, Cardiac ventricle. In short, it runs like this:
as §3

In assay [19] the test system is Rattus norvegicus. Put plainly: Effect of AOS scavenger on ventricular fibrillation (VF), arrhythmias induced by ischemia-reperfusion in anesthetized rat, duration at 10 mg/kg. Format: functional, Cardiac ventricle.
The test system of assay [20] is Rattus norvegicus. As to the kind of experiment: Effect of AOS scavenger on ventricular tachycardia (VT), arrhythmias induced by ischemia-reperfusion in anesthetized rat, frequency, times at 10 mg/kg. Format: functional, Cardiac ventricle.
Assay [21] deals with Rattus norvegicus. Put plainly: Effect of AOS scavenger on ventricular fibrillation (VF),arrhythmias induced by ischemia-reperfusion in anesthetized rat, incidence at 10 mg/kg; 5/5. Format: functional, Cardiac ventricle.
The test system of assay [22] is Rattus norvegicus. As to the kind of experiment: Effect of AOS scavenger on ventricular tachycardia (VT),arrhythmias induced by ischemia-reperfusion in anesthetized rat incidence at 10 mg/kg; 4/5. It is filed as functional, Cardiac ventricle.
The species named for assay [23] is Rattus norvegicus. As to the kind of experiment: Inhibition of lipid peroxidation was determined with rat brain tissue homogenates. Format: functional. The method, boiled down: as §1
For assay [24], the system named is Rattus norvegicus. Put plainly: Effect of AOS scavenger on premeture ventricular complexes PVCs, arrhythmias induced by ischemia-reperfusion in anesthetized rat, duration at 10 mg/kg. Format: functional, Cardiac ventricle. Conditions: 10 mg/kg.
Assay [25] has as its system Rattus norvegicus. As to the kind of experiment: Effect of AOS scavenger on ventricular tachycardia (VT),arrhythmias induced by ischemia-reperfusion in anesthetized rat, duration at 10 mg/kg. Format: functional, Cardiac ventricle. Conditions: 10 mg/kg.
Assay [26] has as its system Rattus norvegicus. As to the kind of experiment: Effect of AOS scavenger on ventricular fibrillation (VF), arrhythmias induced by ischemia-reperfusion in anesthetized rat, frequency, times at 10 mg/kg. Format: functional, Cardiac ventricle. To be noted: 10 mg/kg.

Structures are written as SMILES. A value given as a limit tells only on which side of the number the result lay.

As usually defined, the IC50 is the point on the concentration scale where inhibition reaches its midpoint. `CCCCCCCCCCCCCCCCCCCCOC1=C(O)OC(C(O)CO)C1=O` (stereo not given) gave an IC50 in the assay listed under Rattus norvegicus [1] of 4.7 µM. In addition, the Antilipid peroxidation in the assay filed under Rattus norvegicus [2] was found to be 75.8%. The same molecule yielded a Reducing activity in [3] of 95.3%.
Regarding `CCCCCCCCCCCCCCCCCCOC1=C(O)OC(C(O)COC(C)=O)C1=O` (stereo not given), the IC50 in the assay filed under Rattus norvegicus [1] stood at 4.2 µM. For the same molecule, in the assay filed under Rattus norvegicus [4], the Antilipid peroxidation is 76.3%.
`CCCCCCCCCCOC1=C(O)OC(C(O)CO)C1=O` (stereo not given) had an IC50 in the assay filed under Rattus norvegicus [1] of 13 µM. In addition, the Antilipid peroxidation in the assay filed under Rattus norvegicus [2] is 42.5%.
Regarding `O=C1O[C@H]([C@@H](O)CO)C(O)=C1O` [ASCORBIC ACID], the Incidence in the assay with Rattus norvegicus [5] and in the assay with Rattus norvegicus [6] was 6 N in each case. In the assay listed under Rattus norvegicus [7], this molecule displayed a Reducing activity of 93.4%. Besides, the figures for the Duration with Rattus norvegicus [8] and with Rattus norvegicus [11] were 8.2 s and 41.4 s, respectively. For the same molecule, the Frequency in the assay on Rattus norvegicus [9] worked out at 3.7; in the assay on Rattus norvegicus [11], 4. In the assay on Rattus norvegicus [10], this molecule showed an Activity of 7.4 min. In addition, the Antilipid peroxidation in the assay listed under Rattus norvegicus [2] is -71%.
For the molecule `CCCCCCCCCCCCCCCCCCOC1=C(O)[C@@H](C(O)CO)OC1=O` (stereo in doubt; 8) [listing 1 of 2 here], the Antilipid peroxidation in the assay listed under Rattus norvegicus [2] is 44.7%.
`CCCCCCCCCOC1=C(O)OC(C(O)CO)C1=O` (stereo not given) returned an IC50 in the assay listed under Rattus norvegicus [1] of 27 µM. For the same molecule, in the assay listed under Rattus norvegicus [2], the Antilipid peroxidation was 22.4%.
In the assay on Rattus norvegicus [12], `Oc1ncnc2[nH]ncc12` [ALLOPURINOL] had an Activity of 2.7 min. Moreover, the Duration in the assay on Rattus norvegicus [13] worked out at 1.3 s; with Rattus norvegicus [17], 5.9 s. Moreover, the Incidence came out at 8 N in the assay with Rattus norvegicus [14] and 4 N in the assay on Rattus norvegicus [16]. Further, the Frequency in the assay with Rattus norvegicus [15] amounted to 3.1; in the assay with Rattus norvegicus [18], 0.9.
With `CCCCCCOc1ccc(COC2=C(O)OC(C(O)CO)C2=O)cc1` (stereo not given), the Antilipid peroxidation in the assay filed under Rattus norvegicus [2] is 38.8%.
Take `CCCCCCCCCCCCCCCCCCOC1=C(O)[C@@H](C(O)CO)OC1=O` (stereo in doubt; 8) [listing 2 of 2 here]: the Duration in the assay on Rattus norvegicus [19] came out at 122.4 s; in the assay on Rattus norvegicus [25], 11.8 s. Further, the figures for the Frequency with Rattus norvegicus [20] and with Rattus norvegicus [26] were 3.8 and 1.6, respectively. The figures for the Incidence with Rattus norvegicus [21] and in the assay on Rattus norvegicus [22] were 5 N and 4 N, respectively. In the assay filed under Rattus norvegicus [23], this molecule came in with an IC50 of 9.8 µM. In the assay on Rattus norvegicus [24], this molecule came in with a PVCs of less than 4 PVCs/min.
For the molecule `CCCCCCCCCCCCCCCCCCOC1=C(O)OC(CCO)C1=O` (stereo not given), in the assay filed under Rattus norvegicus [1], half-maximal inhibition (IC50) required 6.8 µM. For the same molecule, in the assay listed under Rattus norvegicus [2], the Antilipid peroxidation was 52%. This molecule also had a Reducing activity in assay [3] of 93.9%.
Consider `CCCCCCCCOC1=C(O)OC(C(O)CO)C1=O` (stereo not given), for which the Antilipid peroxidation in the assay listed under Rattus norvegicus [4] came out at 1.6%. For the same molecule, the Reducing activity in [3] is 93.9%.
